From ChEMBL document CHEMBL5724801, “EUbOPEN Chemogenomics Library - Multiplex” (2024)
“And” between values parts separate entries of the source, which are not always exact repeats. Identical values can stand only once.

System: Fibroblast
Assay: Multiplex assay against human fibroblast
Format: toxicity, cell-based
Summary of the method: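 Live cells were stained at seeding with Hoechst33342, BioTracker Green Microtubule Cytoskeleton Dye, MitoTracker Red and Annexin V Alexa Fluor 680, then imaged on a CQ1 microscope at 37°C and 5% CO2 after compound addition. CellPathfinder machine-learning gating split cells into Hoechst high-intensity objects or normal cells. Normal cells were split into healthy, pyknosed or fragmented nuclei, and pyknosed cells into mitotic or apoptotic. Tubulin, mitochondrial-mass and membrane-permeability phenotypes are per cents of healthy-nucleus cells.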

[1] = 12 h, 1 µM, compound concentration 1 uM
[2] = 12 h, 10 µM, compound concentration 10 uM
[3] = 24 h, 1 µM, compound concentration 1 uM
[4] = 24 h, 10 µM, compound concentration 10 uM
[5] = 48 h, 1 µM, compound concentration 1 uM
[6] = 48 h, 10 µM, compound concentration 10 uM

CC(/C=C1\SC(=S)N(CCCC(=O)Nc2ccc(C(=O)O)c(O)c2)C1=O)=C\c1ccccc1
Population Apoptotic (%) [1]: 50% and 33%
Population Fragmented Nuclei (%) [1]: 14% and 19%
Population Healthy Nuclei (%) [1]: 71% and 60%
Population Hoechst High Intensity Objects (%) [1]: 2% and 3%
Population Membrane Permeable-Phenotype (%) [1]: 0% and 13%
Population Mitochondria Different-Phenotype (%) [1]: 2% and 9%
Population Mitotic Cells (%) [1]: 50% and 66%
Population Normal (%) [1]: 97% and 96%
Population Pyknosed Nuclei (%) [1]: 13% and 19%
Population Tubulin-Different-Phenotype (%) [1]: 28% and 54%
Total Cell Count [1]: 206 and 157
Population Apoptotic (%) [2]: 56% and 40%
Population Fragmented Nuclei (%) [2]: 15% and 19%
Population Healthy Nuclei (%) [2]: 70% and 48%
Population Hoechst High Intensity Objects (%) [2]: 2% and 4%
Population Membrane Permeable-Phenotype (%) [2]: 0% and 8%
Population Mitochondria Different-Phenotype (%) [2]: 5%
Population Mitotic Cells (%) [2]: 43% and 59%
Population Normal (%) [2]: 97% and 95%
Population Pyknosed Nuclei (%) [2]: 13% and 31%
Population Tubulin-Different-Phenotype (%) [2]: 44% and 54%
Total Cell Count [2]: 123 and 122
Population Apoptotic (%) [3]: 54% and 33%
Population Fragmented Nuclei (%) [3]: 17%
Population Healthy Nuclei (%) [3]: 72% and 63%
Population Hoechst High Intensity Objects (%) [3]: 1% and 2%
Population Membrane Permeable-Phenotype (%) [3]: 2% and 5%
Population Mitochondria Different-Phenotype (%) [3]: 4% and 12%
Population Mitotic Cells (%) [3]: 45% and 66%
Population Normal (%) [3]: 98% and 97%
Population Pyknosed Nuclei (%) [3]: 10% and 19%
Population Tubulin-Different-Phenotype (%) [3]: 25% and 44%
Total Cell Count [3]: 208 and 144
Population Apoptotic (%) [4]: 66% and 53%
Population Fragmented Nuclei (%) [4]: 11% and 20%
Population Healthy Nuclei (%) [4]: 81% and 53%
Population Hoechst High Intensity Objects (%) [4]: 0% and 4%
Population Membrane Permeable-Phenotype (%) [4]: 0% and 11%
Population Mitochondria Different-Phenotype (%) [4]: 4%
Population Mitotic Cells (%) [4]: 33% and 46%
Population Normal (%) [4]: 99% and 95%
Population Tubulin-Different-Phenotype (%) [4]: 25% and 70%
Total Cell Count [4]: 119 and 120
Population Apoptotic (%) [5]: 78% and 45%
Population Fragmented Nuclei (%) [5]: 24% and 29%
Population Healthy Nuclei (%) [5]: 66% and 56%
Population Hoechst High Intensity Objects (%) [5]: 3% and 1%
Population Membrane Permeable-Phenotype (%) [5]: 1% and 7%
Population Mitochondria Different-Phenotype (%) [5]: 2% and 6%
Population Mitotic Cells (%) [5]: 21% and 54%
Population Normal (%) [5]: 96% and 98%
Population Pyknosed Nuclei (%) [5]: 9% and 14%
Population Tubulin-Different-Phenotype (%) [5]: 31% and 44%
Total Cell Count [5]: 216 and 159
Population Apoptotic (%) [6]: 46% and 59%
Population Fragmented Nuclei (%) [6]: 18% and 34%
Population Healthy Nuclei (%) [6]: 69% and 46%
Population Hoechst High Intensity Objects (%) [6]: 0% and 3%
Population Membrane Permeable-Phenotype (%) [6]: 0% and 5%
Population Mitochondria Different-Phenotype (%) [6]: 1% and 5%
Population Mitotic Cells (%) [6]: 53% and 40%
Population Normal (%) [6]: 100% and 96%
Population Pyknosed Nuclei (%) [6]: 12% and 19%
Population Tubulin-Different-Phenotype (%) [6]: 33% and 58%
Total Cell Count [6]: 124 and 118
